Source: ChEMBL document CHEMBL4350958, “Rational Design of Short Peptide Variants by Using Kunitzin-RE, an Amphibian-Derived Bioactivity Peptide, for Acquired Potent Broad-Spectrum Antimicrobial and Improved Therapeutic Potential of Commensalism Coinfection of Pathogens” (J Med Chem, 2019)
Converted amounts (≈) assume the structure as drawn. The source made the active and inactive calls. The calls are words filed in the database; no cut-off is given here. Where a SMILES comes first, the peptide text is derived from it.

Columns and labels:
Escherichia coli [1] = test: Antibacterial activity against Escherichia coli ATCC 25922 measured after 24 hrs; type: functional
How it was run: (§1)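 Broth microdilution adapted from NCCLS. Mid-log bacteria were diluted in MHB to a final (0.5–1) × 10^5 CFU mL−1. Peptides were serially diluted in 0.2% BSA and mixed with an equal volume of cells. After 24 h at 37 °C, MIC was read at A492 as the lowest concentration inhibiting 95% of growth. At least three independent experiments, each with three technical replicates.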

[2] = Therapeutic index, ratio of MHC10 for hemolytic activity in human RBC to MIC95 against methicillin-resistant Staphylococcus aureus ATCC 43300; type: toxicity; details: human red blood cells (erythrocytes), read-out: TI
How it was run: (§2)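 Therapeutic index = MHC divided by MIC. MHC is the lowest concentration giving >10% lysis of human RBC (1 h, 37 °C, 1-128 µM, A576). MIC is 95% growth inhibition by broth microdilution: bacteria in MHB 24 h at 37 °C; Candida in MOPS-buffered RPMI 1640 at (0.5–1) × 10^3 CFU mL−1, 48 h at 28 °C.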

Candida parapsilosis = test: Fungicidal activity against Candida parapsilosis cgmcc2.3989 incubated for 48 hrs followed by replating on YM agar plate and measured after 48 hrs; type: functional
How it was run: (§3)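 Yeast diluted in MOPS-buffered RPMI 1640 to (0.5–1) × 10^3 CFU/mL (CLSI M27-A2, modified) and mixed 1:1 with peptide serially diluted in 0.2% BSA. After 48 h at 28 °C, 50 μL per well was plated on YM agar and incubated 48 h at 28 °C. MFC taken as the lowest concentration killing ≥99.9% of cells. Three or more independent experiments, triplicate wells.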

Staphylococcus aureus [3] = test: Bactericidal activity against Staphylococcus aureus ATCC 25923 incubated for 24 hrs followed by replating on agar plate and measured after overnight incubation; type: functional; details: for MBC: ATCC 25923, 24 h, read-out: MBC>99.9
How it was run: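 After the 24 h, 37 °C MHB microdilution MIC assay, 50 μL from each well was plated on agar and incubated overnight. MBC taken as lowest peptide concentration killing >99.9% of cells. At least three independent experiments, each with three technical replicates.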

Lipopolysaccharide (LPS) = test: Displacement of BODIPY-TR-cadaverine from Escherichia coli O111:B4 LPS after 1 hr by spectrofluorophotometric method
How it was run: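 LPS from E. coli O111:B4 (50 μg/mL) preincubated 4 h with BODIPY-TR-cadaverine (5 μg/mL) in 50 mM Tris, pH 7.4. Mixed with equal volume of peptide (1-64 µM) and incubated 1 h at 37 °C, then fluorescence read. %ΔF = (Fobs−F0)/(F100−F0)×100, with 10 μg mL-1 polymyxin B defining F100. Three technical replicates per experiment.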

[4] = Therapeutic index, ratio of MHC10 for hemolytic activity in human RBC to MIC95 against Staphylococcus aureus ATCC 25923; type: toxicity; details: human red blood cells (erythrocytes), read-out: TI; how it was run: as §2
Staphylococcus aureus [5] = test: Antibacterial activity against Staphylococcus aureus ATCC 29213 measured after 18 to 24 hrs in presence of KCl; type: functional
Escherichia coli [6] = test: Antibacterial activity against Escherichia coli 078 measured after 24 hrs; type: functional; how it was run: as §1
Escherichia coli [7] = test: Antibacterial activity against Escherichia coli ATCC 25922 measured after 18 to 24 hrs in presence of CaCl2; type: functional
[8] = Therapeutic index, ratio of MHC10 for hemolytic activity in human RBC to MIC95 against Staphylococcus epidermidis ATCC 12228; type: toxicity; details: human red blood cells (erythrocytes), read-out: TI; how it was run: as §2
Salmonella typhimurium = test: Antibacterial activity against Salmonella typhimurium ATCC 14028 measured after 24 hrs; type: functional, Salmonella enterica subsp. enterica serovar Typhimurium; how it was run: as §1
Escherichia coli [9] = test: Antibacterial activity against Escherichia coli ATCC 25922 measured after 18 to 24 hrs in presence of KCl; type: functional
Candida albicans [10] = test: Fungicidal activity against Candida albicans cgmcc2.2086 incubated for 48 hrs followed by replating on YM agar plate and measured after 48 hrs; type: functional; how it was run: as §3
Candida albicans [11] = test: Antifungal activity against Candida albicans cgmcc2.2086 measured after 48 hrs in presence of CaCl by broth microdilution method; type: functional
[12] = Hemolytic activity in human RBC at 128 uM measured after 1 hr relative to control; type: ADME, cell-based, Erythrocyte; details: human red blood cells (erythrocytes), read-out: Activity
How it was run: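 Fresh human erythrocytes at ~1% (v/v) in PBS pH 7.4, mixed with equal volume of peptide (1-128 µM) for 1 h at 37 °C. After centrifugation, hemoglobin in the supernatant read at 576 nm. Untreated cells set 0% and 0.1% Triton X-100 set 100% hemolysis. At least three independent experiments, each in triplicate.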

[13] = Therapeutic index, ratio of MHC10 for hemolytic activity in human RBC to MIC95 against Staphylococcus aureus ATCC 29213; type: toxicity; details: human red blood cells (erythrocytes), read-out: TI; how it was run: as §2
Candida tropicalis = test: Fungicidal activity against Candida tropicalis cgmcc2.1975 incubated for 48 hrs followed by replating on YM agar plate and measured after 48 hrs; type: functional; how it was run: as §3
Pseudomonas aeruginosa = test: Antibacterial activity against Pseudomonas aeruginosa ATCC 27853 at sub-MBC measured after 17 serial passages; type: functional, organism-based
How it was run: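 P. aeruginosa ATCC 27853 passaged every 24 h by 100-fold dilution in MHB containing sub-MBC drug, for 30 passages. MBC was tested on the cells from each passage. Control cells were passaged in drug-free MHB. Run independently in triplicate with three biological replicates.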

[14] = Conformational stability in pH 7.4 sodium phosphate buffer assessed as absorption spectra at minimum dichroic band at 35 uM by CD spectra analysis; type: physicochemical; details: pH 7.4, 35 µM
How it was run: (§4)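 CD spectra from 190 to 250 nm of peptide at 35 μM in 10 mM PBS, 30 mM SDS micelles or 50% TFE, recorded in a 1.0-mm quartz cell. Ellipticity was converted to mean residue ellipticity. Three independent scans, each averaged over more than 3 runs.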

[15] = Conformational stability in sodium dodecyl sulfate at 35 uM by CD spectra analysis; type: physicochemical; how it was run: as §4
[16] = system: Salmonella enterica subsp. enterica serovar Pullorum; test: Bactericidal activity against Salmonella pullorum ATCC 7913 incubated for 24 hrs followed by replating on agar plate and measured after overnight incubation; type: functional
How it was run: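 Mid-log bacteria diluted in MHB to (0.5–1) × 10^5 CFU/mL and mixed 1:1 with peptide serially diluted in 0.2% BSA. After 24 h at 37 °C, 50 μL of each mixture was plated on agar and incubated overnight. MBC taken as the lowest concentration killing >99.9% of cells. At least three independent experiments, each with three technical replicates.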

Candida albicans [17] = test: Antifungal activity against Candida albicans cgmcc2.2086 assessed as ratio of MIC95 in presence of NaCl to in absence of NaCl; type: functional
Staphylococcus aureus [18] = test: Antibacterial activity against Staphylococcus aureus ATCC 29213 assessed as ratio of MIC95 in presence of NaCl to in absence of NaCl; type: functional
[19] = Conformational stability in sodium dodecyl sulfate assessed as beta-sheet conformation by measuring absorption spectra at maximum dichroic band at 35 uM by CD spectra analysis; type: physicochemical; how it was run: as §4
[20] = Conformational stability in sodium dodecyl sulfate assessed as beta-sheet conformation by measuring absorption spectra at minimum dichroic band at 35 uM by CD spectra analysis; type: physicochemical; how it was run: as §4
[21] = Salmonella enterica, ATCC 14028, 24 h

Compound	MIC95 (Escherichia coli [1]; ATCC 25922, 24 h) [µM]	selectivity ratio [2]	MFC<=99.9 (Candida parapsilosis) [µM]	MBC (Staphylococcus aureus [3]) [µM]	Activity (Lipopolysaccharide (LPS))	selectivity ratio [4]	MIC95 (Staphylococcus aureus [5]) [µM]	MIC95 (Escherichia coli [6]; Escherichia coli, 078, 24 h) [µM]	MIC95 (Escherichia coli [7]) [µM]	selectivity ratio [8]	MIC95 (Salmonella typhimurium; [21]) [µM]	MIC95 (Escherichia coli [9]) [µM]	MFC<=99.9 (Candida albicans [10]) [µM]	MIC95 (Candida albicans [11]; cgmcc2.2086, 48 h) [µM]	hemolysis at 1 h, 128 µM [12] [%]	selectivity ratio [13]	MFC<=99.9 (Candida tropicalis) [µM]	Activity (Pseudomonas aeruginosa)	Wavelength of minimum CD band [14] [nm]	Ratio (Candida albicans [17])	also measured
CC[C@H](C)[C@H](NC(=O)CN)C(=O)NCC(=O)N[C@@H](C)C(=O)N[C@H](C(=O)N[C@@H](CC(C)C)C(=O)N[C@@H](CCCCN)C(=O)N[C@H](C(=O)N[C@@H](CC(C)C)C(=O)N[C@H](C(=O)N[C@H](C(=O)NCC(=O)N[C@@H](CC(C)C)C(=O)N1CCC[C@H]1C(=O)N[C@@H](C)C(=O)N[C@@H](CC(C)C)C(=O)N[C@H](C(=O)N[C@@H](CO)C(=O)N[C@@H](Cc1c[nH]c2ccccc12)C(=O)N[C@H](C(=O)N[C@@H](CCCCN)C(=O)N[C@@H](CCCNC(=N)N)C(=O)N[C@@H](CCCCN)C(=O)N[C@@H](CCCNC(=N)N)C(=O)N[C@@H](CCC(N)=O)C(=O)N[C@@H](CCC(N)=O)C(N)=O)[C@@H](C)CC)[C@@H](C)CC)[C@@H](C)O)[C@@H](C)O)C(C)C)C(C)C [MELITTIN]	2 (≈ 5.69 µg/mL)	0.35	4 (≈ 11.4 µg/mL)	8 (≈ 22.8 µg/mL)	Dose-dependent effect	0.35	4	2 (≈ 5.69 µg/mL)	8	0.35	2 (≈ 5.69 µg/mL)	2	8 (≈ 22.8 µg/mL)	8	84 to 94	0.35	4 (≈ 11.4 µg/mL)	inactive			
CC[C@H](C)[C@H](NC(=O)[C@H](CCCCN)NC(=O)[C@H](C)NC(=O)[C@H](C)N)C(=O)N[C@H](C(=O)N[C@@H](CC(C)C)C(=O)N[C@@H](CC(N)=O)C(=O)N1CCC[C@H]1C(=O)N[C@@H](CCCCN)C(=O)N[C@@H](Cc1ccccc1)C(=O)N[C@@H](CCCNC(=N)N)C(=O)N[C@@H](CS)C(=O)N[C@@H](CCCCN)C(=O)N[C@@H](C)C(=O)N[C@@H](C)C(=O)N[C@@H](Cc1ccccc1)C(=O)N[C@@H](CS)C(N)=O)[C@@H](C)CC (H-AAKIILNPKFRCKAAFC-NH2)	32 (≈ 60.6 µg/mL)	0.3		> 128	Dose-dependent effect	0.3	> 128	> 128	> 128	0.3	64 (≈ 121 µg/mL)	32		> 128	20	0.3			200		Stability [15]: Unstable
GENTAMICIN							1		1			1						inactive			MIC95 (Escherichia coli [1]): 1 µM; MBC>99.9 (Staphylococcus aureus [3]): 1 µM; MIC95 (Escherichia coli [6]): 0.5 µM; MBC>99.9 [16]: 2 µM; MIC95 (Salmonella typhimurium; Salmonella enterica subsp. enterica serovar Typhimurium): 2 µM; MIC95 (Candida albicans [11]): > 128 µM
H-AARRILRWIFR-NH2	4	45.2	16	8		45.2	4	4	16	45.2	4	8	8	128		45.2	4		200	4	Ratio (Staphylococcus aureus [18]): 16
H-AARIILRWRFR-NH2	4	215	8	4	Dose-dependent effect	215	1	2	4	215	2	2	8	32		215	4		200	4	Wavelength of maximum dichroic band [19]: 200 nm; Activity [20]: 216 to 220 nm; Ratio (Staphylococcus aureus [18]): 4
